Experimental data: ChEMBL document CHEMBL1770090, “Synthesis, antimicrobial, antioxidant, anti-hemolytic and cytotoxic evaluation of new imidazole-based heterocycles” (Eur J Med Chem, 2011)
Values after ≈ are worked out from the molar mass of the structure shown.

How the values were obtained:
[1] = Antioxidant activity assessed as ABTS radical scavenging activity at 2 mM; type: functional
Procedure, shortened: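 ABTS (60 µM, 2 mL) was oxidized with MnO2 (25 mg/mL, 3 mL) in 0.1 M phosphate buffer pH 7, then centrifuged and filtered, with A734 adjusted to about 0.5. 50 µL of 2 mM compound in MeOH/phosphate buffer (1:1) was added. Colour loss expressed as % inhibition. L-ascorbic acid was the standard; blank and negative controls used MeOH/buffer.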

[2] = Antioxidant activity in rat erythrocytes assessed as inhibition of peroxyl radicals-induced hemolysis at 2 mM after 2 hrs; type: functional; settings: Erythrocyte, read-out: INH
Procedure, shortened: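 Rat blood from cardiac puncture, heparinized. Erythrocytes were washed three times in 0.15 M NaCl. A 10% suspension in PBS pH 7.4 was mixed with an equal volume of 200 mM AAPH in PBS containing sample, then shaken at 37 °C for 2 h. Mixture diluted with 8 volumes of PBS and centrifuged; supernatant A540 compared with a water-lysed sample for complete hemolysis. L-ascorbic acid was the positive control. Mean ± SD.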

Bacillus subtilis [3] = assay: Antimicrobial activity against Bacillus subtilis ATCC 6633 after 24 hrs by agar well diffusion method; type: functional
Procedure, shortened: (§1)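 Agar well diffusion. Inocula of 100 µL: bacteria 1 × 10^8 CFU/mL on nutrient agar, yeast 1 × 10^6 CFU/mL on Sabouraud dextrose agar, fungi 1 × 10^4 spore/mL on potato dextrose agar. 10 mm wells received 100 µL of compound at 100 mg/mL in DMSO. Bacteria incubated 24 h at 37 °C, fungi 48 h at 28 °C. Controls were DMSO, ciprofloxacin 50 µg/mL and ketoconazole 50 µg/mL. Inhibition zone diameter in mm, scored N.A. to ++++, average of triplicates.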

Priestia megaterium = assay: Antimicrobial activity against Bacillus megaterium ATCC 9885 after 24 hrs by agar well diffusion method; type: functional; procedure, shortened: as §1
Staphylococcus aureus [4] = assay: Antimicrobial activity against Staphylococcus aureus ATCC 29213 after 24 hrs by agar well diffusion method; type: functional; procedure, shortened: as §1
Klebsiella pneumoniae = assay: Antimicrobial activity against Klebsiella pneumoniae ATCC 13883 after 24 hrs by agar well diffusion method; type: functional; procedure, shortened: as §1
Pseudomonas aeruginosa = assay: Antimicrobial activity against Pseudomonas aeruginosa ATCC 27953 after 24 hrs by agar well diffusion method; type: functional; procedure, shortened: as §1
Escherichia coli = assay: Antimicrobial activity against Escherichia coli ATCC 25922 after 24 hrs by agar well diffusion method; type: functional; procedure, shortened: as §1
Candida albicans = assay: Antimicrobial activity against Candida albicans NRRL Y-477 after 48 hrs by agar well diffusion method; type: functional; procedure, shortened: as §1
Aspergillus niger = assay: Antimicrobial activity against Aspergillus niger after 48 hrs by agar well diffusion method; type: functional; procedure, shortened: as §1
[5] = Cytotoxicity against mouse EAC cells assessed as cell viability using trypan blue staining after 2 hrs by hemocytometer analysis; type: functional, cell-based; settings: Ehrlich
Bacillus subtilis [6] = assay: Antimicrobial activity against Bacillus subtilis ATCC 6633 after 24 hrs by two fold serial dilution technique; type: functional; settings: ATCC 6633, 24 h
Procedure, shortened: (§2)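 Tested only compounds giving inhibition zones ≥ 16 mm, by two-fold serial dilution in nutrient broth. Final concentrations were […], 175, 87.5, 43.8 and 21.9 µg/mL. Each 5 mL tube received 0.1 mL inoculum of about 1 × 10^8 CFU/mL and was incubated 24 h at 37 °C. MIC was the lowest concentration with no growth.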

Staphylococcus aureus [7] = assay: Antimicrobial activity against Staphylococcus aureus ATCC 29213 after 24 hrs by two fold serial dilution technique; type: functional; settings: ATCC 29213, 24 h; procedure, shortened: as §2

Compound	inhibition [1] [%]	percent hemolysis at 2000 µM [2] [%]	diameter of the inhibition zone (DIZ) (Bacillus subtilis [3])	diameter of the inhibition zone (DIZ) (Priestia megaterium)	diameter of the inhibition zone (DIZ) (Staphylococcus aureus [4])	diameter of the inhibition zone (DIZ) (Klebsiella pneumoniae)	diameter of the inhibition zone (DIZ) (Pseudomonas aeruginosa)	diameter of the inhibition zone (DIZ) (Escherichia coli)	diameter of the inhibition zone (DIZ) (Candida albicans)	diameter of the inhibition zone (DIZ) (Aspergillus niger)	IC50 [5] [µg/mL]	MIC (Bacillus subtilis [6]) [µg/mL]	MIC (Staphylococcus aureus [7]) [µg/mL]
O=C1O[C@H]([C@@H](O)CO)C(O)=C1O [ASCORBIC ACID]	88.6	0.85											
C/C(=N\N=C1\N=C(c2cc3ccccc3oc2=O)CS1)c1nc(-c2ccccc2)[nH]c1C	61.6	2.5	<=4 mm	<=4 mm	<=4 mm	<=4 mm	<=4 mm	<=4 mm	<=4 mm	<=4 mm	125 (≈ 283 µM)		
C/C(=N\NC(=O)/C(C#N)=C\c1cn(-c2ccccc2)nc1-c1cc2ccccc2o1)c1nc(-c2ccccc2)[nH]c1C	34.6	5.55	<=4 mm	<=4 mm	<=4 mm	<=4 mm	<=4 mm	<=4 mm	<=4 mm	<=4 mm	125 (≈ 227 µM)		
C/C(=N\N=C1\N=C(c2ccccc2)CS1)c1nc(-c2ccccc2)[nH]c1C	79.3	2.75	16 mm	<=4 mm	16 mm	10 mm	10 mm	10 mm	<=4 mm	<=4 mm	19.5 (≈ 52.2 µM)	43.8 (≈ 117 µM)	29.1 (≈ 77.9 µM)
CC1=NC(=N/N=C(\C)c2nc(-c3ccccc3)[nH]c2C)/S/C1=N\Nc1ccccc1	44.4	6.4	<=4 mm	<=4 mm	<=4 mm	<=4 mm	<=4 mm	<=4 mm	<=4 mm	<=4 mm	20.2 (≈ 48.7 µM)		
C/C(=N\N=C1\N=C2N=c3ccccc3=NC2S1)c1nc(-c2ccccc2)[nH]c1C (configuration not stated)	37.4	1.1	<=4 mm	<=4 mm	<=4 mm	<=4 mm	<=4 mm	<=4 mm	<=4 mm	<=4 mm	4.25 (≈ 10.6 µM)		
O=c1[nH]cc(F)c(=O)[nH]1 [FLUOROURACIL]											1.5 (≈ 11.5 µM)		
CC1=NC(=N/N=C(\C)c2nc(-c3ccccc3)[nH]c2C)/S/C1=N\Nc1ccc(Cl)cc1	40.7	1.7	<=4 mm	<=4 mm	<=4 mm	<=4 mm	<=4 mm	<=4 mm	<=4 mm	<=4 mm	20.2 (≈ 45 µM)		
C/C(=N\NC(=O)CC#N)c1nc(-c2ccccc2)[nH]c1C	48.2	3.65	<=4 mm	<=4 mm	<=4 mm	<=4 mm	<=4 mm	<=4 mm	<=4 mm	<=4 mm	125 (≈ 445 µM)		
